Laboratory results published in ChEMBL document CHEMBL1124215, “Improved delivery through biological membranes. 26. Design, synthesis, and pharmacological activity of a novel chemical delivery system for beta-adrenergic blocking agents” (1988).
Calls of active or inactive are those of the source. No cut-off for these calls is given here.

What was measured:
Oryctolagus cuniculus [1] = assay: Percentage change of IOP in rabbits after 6 hr administration (1%) of compound; assay type: functional
How it was run: (§1)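 Rabbits received 1% or 2.5% drug solution in pH 7.4 buffer or saline in both eyes, at least four per group. A control group of at least three rabbits received carrier only. IOP was read by pneumatonometer in unrestrained, unanesthetized animals after one drop of 0.5% propacaine diluted 1:2 with saline. Readings were taken at 30 and 60 min and at 2–8 h. Values are mean ± SE, with significance by Student's t test.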

Oryctolagus cuniculus [2] = assay: Percentage change of IOP in rabbits after 2 hr administration (1%) of compound; assay type: functional
How it was run: (§2)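 IOP was read by pneumatonometer in unrestrained, unanesthetized rabbits after local propacaine drops. Drug was given as a 1% or 2.5% solution in pH 7.4 buffer or saline to both eyes, at least four rabbits per group; controls (at least three) received carrier only. Readings were taken at 30 and 60 min and at 2, 3, 4, 6 and 8 h. Values are mean ± SE; Student's t test.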

Oryctolagus cuniculus [3] = assay: Percentage change of IOP in rabbits after 30 min administration (1%) of compound; assay type: functional; how it was run: as §1
Oryctolagus cuniculus [4] = assay: Percentage change of IOP in rabbits after 3h administration (1%) of compound; assay type: functional; how it was run: as §1
Oryctolagus cuniculus [5] = assay: Percentage change of IOP in rabbits after 4 hr administration (1%) of compound; assay type: functional; how it was run: as §1
Oryctolagus cuniculus [6] = assay: Percentage change of IOP in rabbits after 5 hr administration (1%) of compound; assay type: functional; how it was run: as §1
Oryctolagus cuniculus [7] = assay: Percentage change of IOP in rabbits after 0 min administration (1%) of compound; assay type: functional; how it was run: as §2
Oryctolagus cuniculus [8] = assay: Percentage change of IOP in rabbits after 1 hr administration (1%) of compound; assay type: functional; how it was run: as §2
Oryctolagus cuniculus [9] = assay: Effect on IOP of rabbits 0 min after administration (1%); assay type: functional; how it was run: as §2
Oryctolagus cuniculus [10] = assay: Effect on IOP of rabbits 1 hr after administration (1%); assay type: functional; how it was run: as §2
Oryctolagus cuniculus [11] = assay: Effect on IOP of rabbits 2 hr after administration (1%); assay type: functional; how it was run: as §2
Oryctolagus cuniculus [12] = assay: Effect on IOP of rabbits 30 mins after administration (1%); assay type: functional; how it was run: as §2
Oryctolagus cuniculus [13] = assay: Effect on IOP of rabbits 3h after administration (1%); assay type: functional; how it was run: as §2
Oryctolagus cuniculus [14] = assay: Effect on IOP of rabbits 4 hr after administration (1%); assay type: functional; how it was run: as §2
Oryctolagus cuniculus [15] = assay: Effect on IOP of rabbits 5 hr after administration (1%); assay type: functional
Oryctolagus cuniculus [16] = assay: Effect on IOP of rabbits 6 hr after administration (1%); assay type: functional; how it was run: as §2
Oryctolagus cuniculus [17] = assay: Effect on IOP of rabbits 8 hr after administration (1%); assay type: functional; how it was run: as §2
Oryctolagus cuniculus [18] = assay: Concentration of propranolone oxime in cornea of rabbit after 120 min administration of compound; N/A= no oxime can be present after administration of propranolone hydrochloride; assay type: functional, organism-based
How it was run: (§3)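 Adult male New Zealand albino rabbits (2.5–3.5 kg), at least four per time point. 100 µL of a 1% solution in saline was instilled topically into both eyes. Animals were killed at 30, 60 or 120 min. Cornea and iris-ciliary body were homogenized in methanol to 10% homogenates and deproteinized by centrifugation. Aqueous humor was analysed undiluted. HPLC was calibrated against spiked control-rabbit tissue. Values are mean ± SE, µg/g.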

Oryctolagus cuniculus [19] = assay: Concentration of propranolone oxime in cornea of rabbit after 30 min administration of compound; N/A= no oxime can be present after administration of propranolone hydrochloride; assay type: functional, organism-based; how it was run: as §3
Oryctolagus cuniculus [20] = assay: Concentration of propranolone oxime in cornea of rabbit after 60 min administration of compound; N/A= no oxime can be present after administration of propranolone hydrochloride; assay type: functional, organism-based; how it was run: as §3
Oryctolagus cuniculus [21] = assay: Concentration of propranolone oxime in iris-ciliary body of rabbit after 120 min administration of compound; N/A= no oxime can be present after administration of propranolone hydrochloride; assay type: functional, organism-based; how it was run: as §3
Oryctolagus cuniculus [22] = assay: Concentration of propranolone oxime in iris-ciliary body of rabbit after 30 min administration of compound; N/A= no oxime can be present after administration of propranolone hydrochloride; assay type: functional, organism-based; how it was run: as §3
Oryctolagus cuniculus [23] = assay: Concentration of propranolone oxime in iris-ciliary body of rabbit after 60 min administration of compound; N/A= no oxime can be present after administration of propranolone hydrochloride; assay type: functional, organism-based; how it was run: as §3
Oryctolagus cuniculus [24] = assay: Concentration in aqueous humor of rabbit after 30 min administration of compound; assay type: functional, organism-based; details: Aqueous humor of eyeball; how it was run: as §3
Oryctolagus cuniculus [25] = assay: Concentration in aqueous humor of rabbit after 60 min administration of compound; assay type: functional, organism-based; details: Aqueous humor of eyeball; how it was run: as §3
Oryctolagus cuniculus [26] = assay: Percentage change of IOP in rabbits after 60 min administration (1%) of compound; assay type: functional; how it was run: as §1
Oryctolagus cuniculus [27] = assay: Percentage change of IOP in rabbits after 60 min administration (2.5%) of compound; assay type: functional; how it was run: as §1
Oryctolagus cuniculus [28] = assay: Percentage change of IOP in rabbits after 6 hr administration (2.5%) of compound; assay type: functional; how it was run: as §1
Oryctolagus cuniculus [29] = assay: Percentage change of IOP in rabbits after 8 hr administration (1%) of compound; assay type: functional; how it was run: as §1
Oryctolagus cuniculus [30] = assay: Percentage change of IOP in rabbits after 8 hr administration (2.5%) of compound; assay type: functional; how it was run: as §1
Oryctolagus cuniculus [31] = assay: Percentage change of IOP in rabbits after 2 hr administration (2.5%) of compound; assay type: functional; how it was run: as §2
Oryctolagus cuniculus [32] = assay: Percentage change of IOP in rabbits after 30 min administration (2.5%) of compound; assay type: functional; how it was run: as §1
Oryctolagus cuniculus [33] = assay: Percentage change of IOP in rabbits after 3h administration (2.5%) of compound; assay type: functional; how it was run: as §1
Oryctolagus cuniculus [34] = assay: Percentage change of IOP in rabbits after 0 min administration (2.5%) of compound; assay type: functional; how it was run: as §2
Oryctolagus cuniculus [35] = assay: Concentration in cornea of rabbit after 30 min administration of compound; assay type: functional, organism-based; how it was run: as §3
Oryctolagus cuniculus [36] = assay: Concentration in cornea of rabbit after 60 min administration of compound; assay type: functional, organism-based; how it was run: as §3
Oryctolagus cuniculus [37] = assay: Concentration in iris-ciliary body of rabbit after 30 min administration of compound; assay type: functional, organism-based; how it was run: as §3
Oryctolagus cuniculus [38] = assay: Concentration of propranolone oxime in aqueous humor of rabbit after 120 min administration of compound; N/A= no oxime can be present after administration of propranolone hydrochloride; assay type: functional, organism-based; details: Aqueous humor of eyeball; how it was run: as §3
Oryctolagus cuniculus [39] = assay: Concentration of propranolone oxime in aqueous humor of rabbit after 30 min administration of compound; N/A= no oxime can be present after administration of propranolone hydrochloride; assay type: functional, organism-based; details: Aqueous humor of eyeball; how it was run: as §3
Oryctolagus cuniculus [40] = assay: Effect on IOP of rabbits 0 min after administration (2.5%); assay type: functional; how it was run: as §2
Oryctolagus cuniculus [41] = assay: Effect on IOP of rabbits 2 hr after administration (2.5%); assay type: functional; how it was run: as §2
Oryctolagus cuniculus [42] = assay: Effect on IOP of rabbits 30 mins after administration (2.5%); assay type: functional; how it was run: as §2
Oryctolagus cuniculus [43] = assay: Effect on IOP of rabbits 3h after administration (2.5%); assay type: functional; how it was run: as §2
Oryctolagus cuniculus [44] = assay: Effect on IOP of rabbits 4 hr after administration (2.5%); assay type: functional; how it was run: as §2
Oryctolagus cuniculus [45] = assay: Effect on IOP of rabbits 60 mins after administration (2.5%); assay type: functional; how it was run: as §2
Oryctolagus cuniculus [46] = assay: Effect on IOP of rabbits 6 hr min after administration (1%); assay type: functional; how it was run: as §2
Oryctolagus cuniculus [47] = assay: Effect on IOP of rabbits 6 hr min after administration (2.5%); assay type: functional; how it was run: as §2
Oryctolagus cuniculus [48] = assay: Effect on IOP of rabbits 8 hr min after administration (1%); assay type: functional; how it was run: as §2
Oryctolagus cuniculus [49] = assay: Effect on IOP of rabbits 8 hr min after administration (2.5%); assay type: functional; how it was run: as §2
Oryctolagus cuniculus [50] = assay: Concentration of propranolone oxime in aqueous humor of rabbit after 60 min administration of compound; N/A= no oxime can be present after administration of propranolone hydrochloride; assay type: functional, organism-based; details: Aqueous humor of eyeball; how it was run: as §3
Oryctolagus cuniculus [51] = assay: Percentage change of IOP in rabbits after 4 hr administration (2.5%) of compound; assay type: functional; how it was run: as §1
Oryctolagus cuniculus [52] = assay: Effect on IOP of rabbits 60 min after administration (1%); assay type: functional; how it was run: as §2

## CC(C)(C)NC[C@H](O)COc1nsnc1N1CCOCC1 (stereo in doubt) [TIMOLOL]
Oryctolagus cuniculus [1]
  Change: 1.2%
Oryctolagus cuniculus [2]
  Change: -15.6%
Oryctolagus cuniculus [3]
  Change: -2.43%
Oryctolagus cuniculus [4]
  Change: -11.6%
Oryctolagus cuniculus [5]
  Change: -5.31%
Oryctolagus cuniculus [6]
  Change: -5.49%
Oryctolagus cuniculus [7]
  Change: 0%
Oryctolagus cuniculus [8]
  Change: -14.6%
Oryctolagus cuniculus [9]
  IOP: 28.44 mmHg
Oryctolagus cuniculus [10]
  IOP: 24.3 mmHg
Oryctolagus cuniculus [11]
  IOP: 24 mmHg
Oryctolagus cuniculus [12]
  IOP: 27.75 mmHg
Oryctolagus cuniculus [13]
  IOP: 25.13 mmHg
Oryctolagus cuniculus [14]
  IOP: 26.93 mmHg
Oryctolagus cuniculus [15]
  IOP: 26.88 mmHg
Oryctolagus cuniculus [16]
  IOP: 28.78 mmHg
Oryctolagus cuniculus [17]
  IOP: 26.33 mmHg

## CC(C)NCC(O)COc1cccc2ccccc12 (stereo not drawn) [PROPRANOLOL]
Oryctolagus cuniculus [18]
  Concentration: inactive
Oryctolagus cuniculus [19]
  Concentration: inactive
Oryctolagus cuniculus [20]
  Concentration: inactive
Oryctolagus cuniculus [21]
  Concentration: inactive
Oryctolagus cuniculus [22]
  Concentration: inactive
Oryctolagus cuniculus [23]
  Concentration: inactive
Oryctolagus cuniculus [24]
  Concentration: 1.3 µg/g
Oryctolagus cuniculus [25]
  Concentration: 0.3 µg/g
Oryctolagus cuniculus [26]
  Change: >-10.39%
Oryctolagus cuniculus [27]
  Change: >9.84%
Oryctolagus cuniculus [1]
  Change: -5.84%
Oryctolagus cuniculus [28]
  Change: 0%
Oryctolagus cuniculus [29]
  Change: -1.95%
Oryctolagus cuniculus [30]
  Change: -0.79%
Oryctolagus cuniculus [2]
  Change: -5.52%
Oryctolagus cuniculus [31]
  Change: 1.18%
Oryctolagus cuniculus [3]
  Change: >-9.1%
Oryctolagus cuniculus [32]
  Change: >8.66%
Oryctolagus cuniculus [4]
  Change: -11.04%
Oryctolagus cuniculus [33]
  Change: 1.18%
Oryctolagus cuniculus [5]
  Change: -8.44%
Oryctolagus cuniculus [7]
  Change: 0%
Oryctolagus cuniculus [34]
  Change: 0%
Oryctolagus cuniculus [35]
  Concentration: 47.1 µg/g
Oryctolagus cuniculus [36]
  Concentration: 14.5 µg/g
Oryctolagus cuniculus [37]
  Concentration: 8.1 µg/g
Oryctolagus cuniculus [38]
  Concentration: inactive
Oryctolagus cuniculus [39]
  Concentration: inactive
Oryctolagus cuniculus [40]
  IOP: 25.4 mmHg
Oryctolagus cuniculus [9]
  IOP: 30.8 mmHg
Oryctolagus cuniculus [11]
  IOP: 29.1 mmHg
Oryctolagus cuniculus [41]
  IOP: 25.7 mmHg
Oryctolagus cuniculus [12]
  IOP: 29 mmHg
Oryctolagus cuniculus [42]
  IOP: 27.6 mmHg
Oryctolagus cuniculus [13]
  IOP: 27.4 mmHg
Oryctolagus cuniculus [43]
  IOP: 25.7 mmHg
Oryctolagus cuniculus [14]
  IOP: 28.2 mmHg
Oryctolagus cuniculus [44]
  IOP: 25.6 mmHg
Oryctolagus cuniculus [45]
  IOP: 27.9 mmHg
Oryctolagus cuniculus [46]
  IOP: 29 mmHg
Oryctolagus cuniculus [47]
  IOP: 25.4 mmHg
Oryctolagus cuniculus [48]
  IOP: 30.2 mmHg
Oryctolagus cuniculus [49]
  IOP: 25.2 mmHg
Oryctolagus cuniculus [50]
  Concentration: inactive
Oryctolagus cuniculus [51]
  Change: 0.79%
Oryctolagus cuniculus [52]
  IOP: 27.6 mmHg
